Test results reported in PMC7670640 (Pharmacology Research & Perspectives, 2020).

Assays:
Format in all cases: in vivo, human
[1] = Multiple ascending dose part
Procedure, shortened: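 Healthy men, double-blind, randomized 6 active:2 placebo per cohort. Oral test compound or placebo once daily for 14 days, each dose after a moderate-fat meal (~600 calories, ~30% from fat). An expansion cohort (24 planned) assessed GI tolerability. Monitoring covered AEs, physical exams, vital signs, ECGs, clinical labs, suicidal risk, and GI and hepatobiliary abnormalities. AEs were MedDRA 21.0-coded and summarized descriptively.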

[2] = Relative bioavailability study: safety and tolerability
[3] = Multiple ascending dose part; details: for AUC / Cmax / Tmax: human, plasma, oral, multiple‐dose; for AUC: AUC0‐24, geometric mean (%CVb); for Cmax: geometric mean (%CVb); for Tmax: median (range)
[4] = 50 mg once daily for 14 days (N = 6)
[5] = 100 mg once daily for 14 days (N = 6)
[6] = 200 mg once daily for 14 days (N = 25; cohort 5 and expansion cohort)
[7] = 320 mg once daily for 14 days (N = 7)
[8] = Part 2, across 58 participants (GSK3640254 n = 44 or placebo n = 14)

C=C(C)[C@@H]1CC[C@]2(NCCN3CCS(=O)(=O)CC3)CC[C@]3(C)[C@H](CC[C@@H]4[C@@]5(C)CC=C(C6=CC[C@@](CF)(C(=O)O)CC6)C(C)(C)[C@@H]5CC[C@]43C)[C@@H]12 [GSK3640254]
Adverse event: Abdominal distension [1, 4]: 0 n (%)
Adverse event: Abdominal pain [1, 4]: 1 (17) n (%)
Adverse event: Abnormal dreams [1, 4]: 0 n (%)
Adverse event: Agitation [1, 4]: 0 n (%)
Adverse event: Any event [1, 4]: 4 (67) n (%)
Adverse event: Arthropod bite [1, 4]: 0 n (%)
Adverse event: Back pain [1, 4]: 0 n (%)
Adverse event: Catheter‐site bruise [1, 4]: 0 n (%)
Adverse event: Catheter‐site pain [1, 4]: 0 n (%)
Adverse event: Constipation [1, 4]: 0 n (%)
Adverse event: Contact dermatitis [1, 4]: 1 (17) n (%)
Adverse event: Contusion [1, 4]: 1 (17) n (%)
Adverse event: Disturbance in attention [1, 4]: 0 n (%)
Adverse event: Dizziness [1, 4]: 1 (17) n (%)
Adverse event: Dry skin [1, 4]: 0 n (%)
Adverse event: Fatigue [1, 4]: 2 (33) n (%)
Adverse event: Gastrointestinal disorders [1, 4]: 2 (33) n (%)
Adverse event: Headache [1, 4]: 3 (50) n (%)
Adverse event: Lethargy [1, 4]: 0 n (%)
Adverse event: Musculoskeletal stiffness [1, 4]: 1 (17) n (%)
Adverse event: Nausea [1, 4]: 0 n (%)
Adverse event: Oropharyngeal pain [1, 4]: 0 n (%)
Adverse event: Rash [1, 4]: 0 n (%)
Adverse event: Somnolence [1, 4]: 1 (17) n (%)
Adverse event: Vessel puncture site bruise [1, 4]: 0 n (%)
Adverse event: Abdominal distension [1, 5]: 0 n (%)
Adverse event: Abdominal pain [1, 5]: 0 n (%)
Adverse event: Abnormal dreams [1, 5]: 0 n (%)
Adverse event: Agitation [1, 5]: 1 (17) n (%)
Adverse event: Any event [1, 5]: 5 (83) n (%)
Adverse event: Arthropod bite [1, 5]: 0 n (%)
Adverse event: Back pain [1, 5]: 1 (17) n (%)
Adverse event: Catheter‐site bruise [1, 5]: 1 (17) n (%)
Adverse event: Catheter‐site pain [1, 5]: 0 n (%)
Adverse event: Constipation [1, 5]: 0 n (%)
Adverse event: Contact dermatitis [1, 5]: 0 n (%)
Adverse event: Contusion [1, 5]: 1 (17) n (%)
Adverse event: Disturbance in attention [1, 5]: 0 n (%)
Adverse event: Dizziness [1, 5]: 2 (33) n (%)
Adverse event: Dry skin [1, 5]: 0 n (%)
Adverse event: Fatigue [1, 5]: 1 (17) n (%)
Adverse event: Gastrointestinal disorders [1, 5]: 0 n (%)
Adverse event: Headache [1, 5]: 1 (17) n (%)
Adverse event: Lethargy [1, 5]: 0 n (%)
Adverse event: Musculoskeletal stiffness [1, 5]: 0 n (%)
Adverse event: Nausea [1, 5]: 0 n (%)
Adverse event: Oropharyngeal pain [1, 5]: 0 n (%)
Adverse event: Rash [1, 5]: 0 n (%)
Adverse event: Somnolence [1, 5]: 0 n (%)
Adverse event: Vessel puncture site bruise [1, 5]: 0 n (%)
Adverse event: Abdominal distension [1, 6]: 1 (4) n (%)
Adverse event: Abdominal pain [1, 6]: 1 (4) n (%)
Adverse event: Abnormal dreams [1, 6]: 2 (8) n (%)
Adverse event: Agitation [1, 6]: 1 (4) n (%)
Adverse event: Any event [1, 6]: 19 (76) n (%)
Adverse event: Arthropod bite [1, 6]: 0 n (%)
Adverse event: Back pain [1, 6]: 2 (8) n (%)
Adverse event: Catheter‐site bruise [1, 6]: 1 (4) n (%)
Adverse event: Catheter‐site pain [1, 6]: 0 n (%)
Adverse event: Constipation [1, 6]: 2 (8) n (%)
Adverse event: Contact dermatitis [1, 6]: 7 (28) n (%)
Adverse event: Contusion [1, 6]: 3 (12) n (%)
Adverse event: Disturbance in attention [1, 6]: 1 (4) n (%)
Adverse event: Dizziness [1, 6]: 2 (8) n (%)
Adverse event: Dry skin [1, 6]: 0 n (%)
Adverse event: Fatigue [1, 6]: 1 (4) n (%)
Adverse event: Gastrointestinal disorders [1, 6]: 6 (24) n (%)
Adverse event: Headache [1, 6]: 3 (12) n (%)
Adverse event: Lethargy [1, 6]: 1 (4) n (%)
Adverse event: Musculoskeletal stiffness [1, 6]: 1 (4) n (%)
Adverse event: Nausea [1, 6]: 1 (4) n (%)
Adverse event: Oropharyngeal pain [1, 6]: 1 (4) n (%)
Adverse event: Rash [1, 6]: 1 (4) n (%)
Adverse event: Somnolence [1, 6]: 0 n (%)
Adverse event: Vessel puncture site bruise [1, 6]: 1 (4) n (%)
Adverse event: Abdominal distension [1, 7]: 0 n (%)
Adverse event: Abdominal pain [1, 7]: 0 n (%)
Adverse event: Abnormal dreams [1, 7]: 0 n (%)
Adverse event: Agitation [1, 7]: 0 n (%)
Adverse event: Any event [1, 7]: 6 (86) n (%)
Adverse event: Arthropod bite [1, 7]: 2 (29) n (%)
Adverse event: Back pain [1, 7]: 0 n (%)
Adverse event: Catheter‐site bruise [1, 7]: 0 n (%)
Adverse event: Catheter‐site pain [1, 7]: 1 (14) n (%)
Adverse event: Constipation [1, 7]: 0 n (%)
Adverse event: Contact dermatitis [1, 7]: 0 n (%)
Adverse event: Contusion [1, 7]: 0 n (%)
Adverse event: Disturbance in attention [1, 7]: 0 n (%)
Adverse event: Dizziness [1, 7]: 1 (14) n (%)
Adverse event: Dry skin [1, 7]: 1 (14) n (%)
Adverse event: Fatigue [1, 7]: 0 n (%)
Adverse event: Gastrointestinal disorders [1, 7]: 2 (29) n (%)
Adverse event: Headache [1, 7]: 2 (29) n (%)
Adverse event: Lethargy [1, 7]: 1 (14) n (%)
Adverse event: Musculoskeletal stiffness [1, 7]: 0 n (%)
Adverse event: Nausea [1, 7]: 1 (14) n (%)
Adverse event: Oropharyngeal pain [1, 7]: 1 (14) n (%)
Adverse event: Rash [1, 7]: 0 n (%)
Adverse event: Somnolence [1, 7]: 1 (14) n (%)
Adverse event: Vessel puncture site bruise [1, 7]: 0 n (%)
participants reporting palpitations ([1]; Part 2, 200‐mg + expansion cohort, one participant, mild, unrelated to study drug): 2%
most common AEs: contact dermatitis [1, 8]: 13.8%
most common AEs: dizziness [1, 8]: 12.1%
most common AEs: headache [1, 8]: 25.9%
participants discontinued because of grade 1 maculopapular rash ([1]; expansion cohort, one participant): 2%
changes in laboratory values, vital signs, or ECG parameters ([2]; in vivo): No clinically significant changes in laboratory values, vital signs, or ECG parameters
participants reporting at least one AE ([2]; of the 14 total participants, all mild): 50%
AUC ([3]; 50 mg, Day 1, 50 mg, N = 6): 2860 ng·h/mL
Cmax ([3]; 50 mg, Day 1, 50 mg, N = 6): 215 ng/mL
Tmax ([3]; 50 mg, Day 1, 50 mg, N = 6): 3.8 h
AUC ([3]; 100 mg, Day 1, 100 mg, N = 6): 6800 ng·h/mL
Cmax ([3]; 100 mg, Day 1, 100 mg, N = 6): 536 ng/mL
Tmax ([3]; 100 mg, Day 1, 100 mg, N = 6): 4.3 h
AUC ([3]; 320 mg, Day 1, 320 mg, N = 7): 13500 ng·h/mL
Cmax ([3]; 320 mg, Day 1, 320 mg, N = 7): 1040 ng/mL
Tmax ([3]; 320 mg, Day 1, 320 mg, N = 7): 4 h
increase in exposure upon repeat dosing ([3]; in vivo): two‐ to three‐fold
dose‐proportionality of Cmax and AUC ([3]; multiple‐dose administration 50‐320 mg): trend toward less than dose‐proportional increases in exposure
time to steady state ([3]; repeat once‐daily dosing): ≤ 8 days
attainment of steady state (slope of trough concentration vs time close to zero) ([3]; trough concentrations from all participants): ≤ 8 days
